Measured values as given in ChEMBL document CHEMBL1165978, “Synthesis and evaluation of in vitro anticancer activity of some novel isopentenyladenosine derivatives” (Bioorg Med Chem, 2010).
The source made the active and inactive calls. The calls are words filed in the database; no cut-off is given here.

Key:
[1] = system: T-24; test: Antiproliferative activity against quiescent human T24 cells assessed as decrease in viable cell count at 10 uM after 72 hrs by trypan blue exclusion assay; format: functional, cell-based
Summary of the method: (§1)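 T24 cells were seeded at 2000/cm² in growth medium and allowed to attach for 16 h. They were then switched to complete medium (D-MEM, 10% FBS, 1 mM L-glutamine, penicillin/streptomycin) or to starvation medium (D-MEM, 0.1% FBS, 48 h, to induce quiescence). After 48 h, compound was added for 72 h, with 0.01% DMSO as control. Cells were trypsinized, stained with trypan blue and counted in a Burker chamber. Data are mean ± SD of at least 3 experiments in triplicate.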

[2] = system: T-24; test: Antiproliferative activity against quiescent human T24 cells at 10 uM after 72 hrs by MTT assay; format: functional, cell-based
Summary of the method: (§2)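 T24 cells were seeded at 2000/cm², and 16 h later were exposed to starvation medium (D-MEM, 0.1% FBS) or fresh complete medium (10% FBS) and treated with compound, with 0.01% DMSO as control. For the final 1 h the medium held MTT at 0.5 mg/mL. Formazan was then dissolved in DMSO for read-out. Data are mean ± SD of at least 3 experiments in triplicate, Student's t test.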

[3] = system: T-24; test: Antimetastatic activity in human T24 cells assessed as inhibition of EGF-stimulated cellular migration at 10 uM after 16 hrs by microscopic analysis; format: functional, cell-based
Summary of the method: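 Confluent T24 monolayers in 24-well plates were scratch-wounded, then given EGF (100 ng/mL) plus compound for 16 h, with DMSO (0.01% final) as control. Cells moving into the wound were photographed by microscope. Four fields per sample were counted and expressed as migration relative to control. Data are from at least 3 experiments in triplicate, mean ± SD, Student's t test.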

[4] = system: T-24; test: Antiproliferative activity against proliferating human T24 cells assessed as mild decrease in viable cell count at 10 uM after 72 hrs by trypan blue exclusion assay; format: functional, cell-based; summary of the method: as §1
[5] = system: T-24; test: Cytotoxicity against human T24 cells assessed as mild inhibition of cell colony formation at 10 uM after 24 hrs by crystal violet staining; format: functional, cell-based
[6] = system: T-24; test: Cytotoxicity against human T24 cells assessed as inhibition of cell colony formation at 10 uM after 24 hrs by crystal violet staining; format: functional, cell-based
[7] = system: T-24; test: Antiproliferative activity against proliferating human T24 cells at 10 uM after 72 hrs by MTT assay in presence of 10% fetal bovine serum
[8] = system: T-24; test: Antiproliferative activity against proliferating human T24 cells at 10 uM after 72 hrs by MTT assay; format: functional, cell-based; summary of the method: as §2

| Compound | inhibition [1] | Activity [2] | inhibition [3] | inhibition [4] | inhibition [5] | inhibition [6] | Activity [7] | Activity [8] |
| --- | --- | --- | --- | --- | --- | --- | --- | --- |
| CC(C)=CCNc1nc(N)nc2c1ncn2[C@@H]1O[C@H](CO)[C@@H](O)[C@H]1O | Active | Active | inactive | Active | Active |  |  |  |
| CC(C)=CCNc1ncnc2c1ncn2[C@@H]1O[C@H](CO)[C@@H](O)[C@H]1O (stereo in doubt; 1a) |  |  |  |  |  | inactive |  |  |
| CC(C)=CC[n+]1cnc2c(ncn2[C@@H]2O[C@H](CO)C[C@H]2O)c1N | Active |  | inactive |  |  |  | inactive |  |
| CC(C)=CCNc1ncnc2c1ncn2[C@@H]1O[C@H](CO)[C@@H](O)[C@@H]1O |  | inactive |  |  |  | inactive |  | inactive |
| CC(C)=CCNc1ncnc2c1ncn2[C@@H]1O[C@H](CO)[C@@H](O)[C@H]1O (stereo in doubt) |  | Active | inactive |  |  | Active |  |  |
